Compound activity deposited in PubChem BioAssay by several laboratories.
This is a sample that favours compounds with a hit; in the whole collection about 2.8% have one here.
NPY-Y1 antag: blocks the human neuropeptide Y Y1 receptor; hit rate 1% among 200,000; HEK293-CNG Y1 cells, membrane potential fluorescence; NPY at EC95, then isoproterenol; inhibition, % at 3.6 µM; AID 1040;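 active = inhibition above the campaign mean inhibition of all tested compounds plus 3 SD, cut at about 20% in these data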;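 also: 0% = DMSO wells given NPY plus isoproterenol and 100% = isoproterenol alone without NPY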
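Assay system: HEK293 cells with Y1 receptor plus CNG channel | Probe or stimulus: NPY (25 nM), isoproterenol (1 µM), Ro 20-1724 (25 µM) | Timing: Compound incubation 1 h at room temperature, readout 45 min post-stimulation | Measured by: Membrane-potential fluorescent dye readout | Benchmarks: High control isoproterenol alone, low control NPY with isoproterenol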
EP2 antag: blocks the human prostaglandin E2 receptor EP2 | AID 1422 | C6 glioma cells expressing human EP2, cAMP TR-FRET; cells stimulated with saturating PGE2 | hit rate 0.52% among 260,000 | inhibition, % at 25 µM;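 active = percent inhibition above 40 after rounding to a whole number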;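 also: rat C6 glioma host cells with rolipram phosphodiesterase inhibitor present; the protocol text gives 20 µM as final concentration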
Target sequence (P43116 whole entry, looked up): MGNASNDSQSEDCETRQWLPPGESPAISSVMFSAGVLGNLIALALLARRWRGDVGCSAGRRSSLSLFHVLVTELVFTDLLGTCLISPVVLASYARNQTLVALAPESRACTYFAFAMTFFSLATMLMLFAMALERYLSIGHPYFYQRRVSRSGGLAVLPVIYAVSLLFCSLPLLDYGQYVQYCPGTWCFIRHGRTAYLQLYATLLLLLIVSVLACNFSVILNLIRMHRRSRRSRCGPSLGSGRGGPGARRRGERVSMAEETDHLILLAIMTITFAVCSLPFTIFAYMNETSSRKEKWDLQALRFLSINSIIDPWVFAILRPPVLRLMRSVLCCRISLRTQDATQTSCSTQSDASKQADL
NPY Y2 blocker: blocks the human neuropeptide Y Y2 receptor; P49146; NPY-Y2 expressing cells, antagonist mode; inhibition, % at 2.7 µM; hit rate 0.99% among 140,000; in the data active = inhibition above about 17%;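 also: 0% = vehicle with agonist challenge and 100% = reference antagonist with challenge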
NPY1 pot ag: potentiates or activates human NPY-Y1 receptor; hit rate 0.37% among 220,000; P25929; activation, % at 3.6 µM; NPY-Y1 expressing cells, potentiator/agonist activation; in the data active = activation above about 33%, passing the limit was not always enough;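 also: cells stimulated with NPY at EC10 then isoproterenol at EC100; 0% = low agonist plus stimulus and 100% = saturating agonist plus stimulus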
EP2 mod: modulators of human EP2 prostaglandin E2 receptor; P43116; EP2-expressing cells, cAMP HTRF FRET, PGE2 co-stimulation; hit rate 0.83% among 260,000; induction, % at 25 µM;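 active = compounds whose cAMP rise, as percent of the full-agonist control response, exceeds 60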;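 also: rat C6 glioma line stably carrying human EP2 under a CMV promoter; the protocol text gives 20 µM as final concentration; 100% = response of wells given 1 µM PGE2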
NPY-Y2 PAM-ag: human NPY-Y2 potentiation or agonism, primary screen; P49146; cells expressing NPY-Y2, potentiator/agonist read-out; activation, % at 3.6 µM; hit rate 0.45% among 220,000; AID 1359; in the data active = activation above about 27%;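 also: cells stimulated with NPY near EC25 plus isoproterenol at EC100; 0% = vehicle plus submaximal agonist and 100% = vehicle plus saturating agonist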
Starred values were filed as active, the others as inactive; x = no result given; ! = not active in a repeat.

SMILES	NPY-Y1 antag	EP2 antag	NPY Y2 blocker	NPY1 pot ag	EP2 mod	NPY-Y2 PAM-ag
CCOC(=O)N1CCN(c2ncnc3c2[nH]c2ccc(F)cc23)CC1	-1	17	1	5	-25	-8
NC(N)=N/N=C/c1ccc(OCc2ccccc2)cc1	12	13	9	-23	-10	-6
COc1ccc(CC[N@+]2(C)COc3cc4oc(=O)cc(C)c4cc3C2)cc1OC	x	51*	x	x	16	x
CC(=O)O[C@H]1CC[C@@]2(C)C(C[C@@H](OC(C)=O)[C@]3(C)C2CC[C@@]2(C)[C@H](c4ccoc4)OC(=O)[C@H]4O[C@]423)C1(C)C (some centres undefined)	x	9	x	x	25	x
CC(=O)OCCCNc1cc(Sc2nc3ccccc3s2)c2nonc2c1[N+](=O)[O-]	-3	41*	0	10	-21	4
Clc1cccc(-c2nc3nc4ccccc4nc3n2Cc2ccccc2)c1	11	7	1	6	49	4
CCCCN(CCCC)CP(=O)(c1ccccc1)c1ccccc1	28*	9	26*	9	60	-8
CCOc1ccccc1NC(=O)Cn1cnc2sc(C)c(-c3ccc(F)cc3)c2c1=O	x	5	x	x	-4	x
Cc1ccc(C)c(OCC(O)CN2CCC(C)CC2)c1C (centres undefined)	5	10	5	-4	21	-3
Cc1cc(NC(=O)CSc2nc(C3CC3)nc3sc4c(c23)CCCC4)no1	x	47*	x	x	-5	x
CO/N=C(\c1nonc1N)N1CCN(c2ccc([N+](=O)[O-])cc2Cl)CC1	14	9	2	-11	7	10
CCc1ccc2[nH]c(=O)c(CN(Cc3cccs3)C(c3nnnn3C3CCCC3)C(C)C)cc2c1 (centres undefined)	x	10	x	x	63*	x
C[C@@H](Cn1nc(-c2cccs2)oc1=O)NC(=O)C1(c2ccccc2)CC1	x	8	x	x	-8	x
COc1ccccc1NC(=O)N(Cc1ccco1)Cc1cc2cc(C)c(C)cc2[nH]c1=O	x	5	x	x	31	x
COc1cc(OC)c(N(C)S(=O)(=O)c2cccc(C(=O)Nc3nnc(C4CC4)s3)c2)cc1Cl	x	5	x	71*	-9	56*
COc1cc(/C=C/c2nc(O)c([N+](=O)[O-])c(=O)[nH]2)cc(Cl)c1OCc1ccccc1	x	3	x	x	25	x
Cc1cccc(Cc2cnc(NC(=O)CCCl)s2)c1	x	11	x	x	29	x
CC1(C)[C@@H]2CC[C@@]1(CS(=O)(=O)Nc1ccccc1)C(=O)C2	x	51*	x	x	24	x
CCN(CC)CCCN1C(=O)C(=O)/C(=C(\O)c2ccc(C)cc2)C1c1ccc(C)o1 (centres undefined)	x	4	x	x	-2	x
CC(C)(C)NC(=O)C(c1ccccn1)N(C(=O)c1csnn1)C1CC1 (centres undefined)	x	11	x	x	11	x
Cc1cc(C)c(OCC(O)CNC(C)(C)C)c(C)c1 (centres undefined)	-9	6	x	84*	-32	87*
Cc1nnc2sc(-c3ccc(NC(=O)C(C)(C)C)cc3)nn12	x	4	x	x	-32	x
Cc1nnc2nc(-c3ccccc3)nc(-c3ccccc3)n12	x	6	x	-14	82*	-14
Cc1cc(N/N=C/c2ccc(O)cc2O)nc(-c2ccccc2O)n1	-7	80*	-6	16	-57	10
COc1ccc(NC(=O)C(=O)N2N=C3CCCCC3C2(O)C(F)(F)F)cc1 (centres undefined)	1	10	x	12	61*	0
SMILES	NPY-Y1 antag	EP2 antag	NPY Y2 blocker	NPY1 pot ag	EP2 mod	NPY-Y2 PAM-ag
Cc1cc(NS(=O)(=O)c2ccc(NC(=O)C3CCCCC3C(=O)O)cc2)no1 (centres undefined)	x	7	x	x	18	x
CCOC(=O)c1c(-c2cccs2)csc1N	0	10	x	-3	55	-8
CC1(c2ccccc2)CC(C)(C)N2C(=O)C3(C(C#N)=C(N)Oc4cc(O)ccc43)c3cccc1c32 (centres undefined)	-4	4	-2	24	62*	14
CS(=O)(=O)N(CC(=O)Nc1ccc2c(c1)OCO2)c1cccc(Cl)c1	x	12	x	x	-24	x
Clc1ccc(/C=C/c2nc(Cl)c(-c3ccc(Cl)cc3)c(Cl)n2)cc1	x	43*!	x	3	18	-3
CCC(CC)c1nn2c(N)c(/C=C3\C(C)=Nc4ccccc43)c(=O)nc2s1	x	12	x	88*	-55	51*
COc1ccc(CNC(=O)C(C#N)c2nc3ccccc3nc2N2CCN(C)CC2)cc1 (centres undefined)	11	10	18*	-17	-27	-13
CC(CO)(CO)N=Cc1cc(I)cc(I)c1O	x	44*	x	x	39	x
COC(=O)[C@@H]1[C@H]2C[C@H]3c4[nH]c5ccccc5c4CCN3C[C@@H]2CC[C@@H]1O	x	11	x	x	-1	x
C=CCNC(=O)C1CCN(S(=O)(=O)c2ccc(OC)c(C)c2)CC1	x	5	x	x	-11	x
COCc1nnc(NC(=O)C2c3ccccc3Oc3ccccc32)s1	x	8	x	x	-10	x
O=c1c2ccccc2sc2c(CO)ccc(NCCN3CCCCC3)c12	x	58*	x	x	-42	x
O=C(NCc1ccccn1)C1CCCN(S(=O)(=O)c2ccc(Cl)cc2)C1 (centres undefined)	x	11	x	x	-38	x
CC1CCN(CC(=O)N2c3ccccc3Sc3cc4ccccc4cc32)CC1	x	46*	x	x	37	x
CCn1c(SCC(=O)N2CCN(c3cccc(Cl)c3)CC2)nc2ccccc2c1=O	24*	29	24*	-35	-71	-9
Cc1cc(C)c2nc(SCC(=O)Nc3nc(C)c(C)s3)cc(C)c2c1	x	19	x	x	61*	x
Cc1ccc(-c2nn(-c3ccccc3)cc2/C=N/n2c(-c3cccs3)n[nH]c2=S)cc1	x	6	x	-11	60	-19
O=C1c2ccccc2N[C@H](c2cc(Cl)cc(Cl)c2O)N1CCc1ccccn1	x	55*	x	x	8	x
CN(C)c1ccc(NC(=O)CN2CCCC2)cc1	x	11	x	x	-35	x
COc1cc(C)c(CN(CCN(C)C)Cc2ccccn2)cc1OC	x	7	x	x	14	x
COc1ccc(CN2CCn3c(CO)nnc3C2)cc1OCc1ccccc1F	x	4	x	x	-16	x
C(=N\Nc1nc(-c2ccccn2)nc2ccccc12)/c1ccccc1	x	11	x	-25	69*	-3
O=C(Nc1ccccc1N1CCOCC1)c1cccc([N+](=O)[O-])c1	-3	10	3	24	2	4
Cc1cc(NC(=O)CC23CC4CC(CC(C4)C2)C3)ccc1NC(=O)c1ccco1	x	10	x	x	15	x
